Measurements taken from ChEMBL document CHEMBL4014306, “Pyrazolopyrimidines as Potent Stimulators for Transient Receptor Potential Canonical 3/6/7 Channels” (J Med Chem, 2017).
Calls of active or inactive are those of the source. The rule behind the calls is not given here.

What was measured:
[1] = molecular target: T1, Short transient receptor potential channel 3 (Rattus norvegicus) (UniProt Q9JMI9); assay: Agonist activity at TRPC3 in rat primary glomerular mesangial cells assessed as increase in intracellular calcium level at 1 uM in presence of TRPC inhibitor […] by Fluo4-AM dye-based fluorescence assay; format: cell-based
T1 sequence (whole entry): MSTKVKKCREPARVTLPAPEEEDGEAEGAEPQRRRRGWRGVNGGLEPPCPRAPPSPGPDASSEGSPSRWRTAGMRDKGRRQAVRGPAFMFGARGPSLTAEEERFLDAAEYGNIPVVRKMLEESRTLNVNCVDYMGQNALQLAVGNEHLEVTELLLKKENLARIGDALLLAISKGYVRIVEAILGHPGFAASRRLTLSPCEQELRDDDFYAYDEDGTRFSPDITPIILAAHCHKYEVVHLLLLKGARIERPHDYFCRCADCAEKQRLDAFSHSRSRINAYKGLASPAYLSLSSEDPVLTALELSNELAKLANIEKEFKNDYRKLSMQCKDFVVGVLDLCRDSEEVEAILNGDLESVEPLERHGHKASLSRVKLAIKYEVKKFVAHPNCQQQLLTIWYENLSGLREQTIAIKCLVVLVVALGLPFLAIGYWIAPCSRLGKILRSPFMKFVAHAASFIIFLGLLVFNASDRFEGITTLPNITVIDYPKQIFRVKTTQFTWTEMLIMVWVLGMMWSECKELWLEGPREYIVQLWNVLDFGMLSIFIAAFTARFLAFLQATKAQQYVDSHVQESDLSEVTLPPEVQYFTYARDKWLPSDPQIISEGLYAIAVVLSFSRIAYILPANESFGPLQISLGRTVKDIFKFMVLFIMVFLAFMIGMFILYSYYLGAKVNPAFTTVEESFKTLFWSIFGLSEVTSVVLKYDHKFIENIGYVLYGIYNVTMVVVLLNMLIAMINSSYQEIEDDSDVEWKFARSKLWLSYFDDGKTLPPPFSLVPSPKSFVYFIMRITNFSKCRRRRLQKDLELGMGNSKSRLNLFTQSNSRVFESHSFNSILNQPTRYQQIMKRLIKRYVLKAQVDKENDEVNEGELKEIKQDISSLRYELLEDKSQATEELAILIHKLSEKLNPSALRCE
Outline: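 Rat glomerular mesangial cells, isolated by graded sieving from male Sprague–Dawley rats, collagenase-digested, cultured in RPMI 1640 with 17% FBS. Grown overnight on coverslips, then loaded with 10 μM Fluo4-AM and 0.02% pluronic F-127 for 1 h at 37 °C in 1 mM Ca2+ saline, pH 7.4. Compound at 1 μM. Confocal imaging, ex 488/em 515 nm, read as F/F0. For the 2-APB condition, 30 μM 2-APB for 2 min beforehand and kept during compound application.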

[2] = molecular target: T2, Short transient receptor potential channel 6 (Mus musculus) (UniProt Q61143); assay: Agonist activity at mouse TRPC6 expressed in HEK293 cells co-expressing Gq11-PLCbeta fused M5 receptor assessed as increase in intracellular calcium level measured for 2.5 mins by Fluo-8-AM dye-based fluorescence assay; format: cell-based
T2 sequence (whole entry): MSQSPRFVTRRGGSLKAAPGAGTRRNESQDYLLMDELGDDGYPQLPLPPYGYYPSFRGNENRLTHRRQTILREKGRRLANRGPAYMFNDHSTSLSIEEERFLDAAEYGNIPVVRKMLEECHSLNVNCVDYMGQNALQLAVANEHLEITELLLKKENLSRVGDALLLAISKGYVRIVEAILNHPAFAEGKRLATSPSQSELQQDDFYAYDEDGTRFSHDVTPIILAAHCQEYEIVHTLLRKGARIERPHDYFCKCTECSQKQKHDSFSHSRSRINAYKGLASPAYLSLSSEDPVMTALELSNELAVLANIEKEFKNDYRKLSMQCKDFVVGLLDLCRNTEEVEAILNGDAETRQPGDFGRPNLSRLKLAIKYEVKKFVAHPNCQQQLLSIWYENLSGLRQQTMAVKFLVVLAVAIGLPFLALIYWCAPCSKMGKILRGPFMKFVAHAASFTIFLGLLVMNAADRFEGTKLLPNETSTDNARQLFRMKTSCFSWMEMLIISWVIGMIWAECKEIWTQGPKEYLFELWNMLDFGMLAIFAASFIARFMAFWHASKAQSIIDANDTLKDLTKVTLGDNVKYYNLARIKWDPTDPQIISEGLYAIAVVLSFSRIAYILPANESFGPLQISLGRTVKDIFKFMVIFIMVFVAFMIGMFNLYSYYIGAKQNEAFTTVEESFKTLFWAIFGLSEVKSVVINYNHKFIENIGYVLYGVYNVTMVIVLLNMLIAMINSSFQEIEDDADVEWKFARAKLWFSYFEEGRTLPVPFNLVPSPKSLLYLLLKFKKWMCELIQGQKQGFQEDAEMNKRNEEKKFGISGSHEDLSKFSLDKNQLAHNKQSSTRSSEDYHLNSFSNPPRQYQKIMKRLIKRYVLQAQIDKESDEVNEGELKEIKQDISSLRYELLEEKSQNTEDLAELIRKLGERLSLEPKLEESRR

| Compound | Activity [1] | Activity [2] |
| --- | --- | --- |
| Cc1nn2c(O)cc(C3CCN(C(=O)OCc4ccccc4)CC3)nc2c1-c1ccc(F)cc1 | inactive |  |
| CCOC(=O)N1CCC(c2cc(O)n3nc(C)c(-c4ccc(F)cc4)c3n2)CC1 |  | Dose-dependent effect |
